{"source": "ChEMBL document CHEMBL1131066", "about": "“2-Substituted aminopyrido[2,3-d]pyrimidin-7(8H)-ones. structure-activity relationships against selected tyrosine kinases and in vitro and in vivo anticancer activity” (J Med Chem, 1998)", "key": {"[1]": {"test_system": "MCF7", "assay": "Difference in days for treated (T) and control (C) MCF-7 cell tumors to reach 750 mg in mice at 50 mg/kg peroral dose, days 1-15 administration", "format": "functional", "conditions": "route oral", "procedure,_shortened": "(§1)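 Nude mice (NCr nu/nu), 18–22 g, 6–8 per group, randomized and implanted with serially passaged tumor fragments in the right axilla on day 0. Dosed by average cage weight. Vehicle was 50 mM sodium lactate buffer, pH 4.0, or a 0.5% methyl cellulose suspension for one compound. Cisplatin was given in saline. T − C is the difference in days for treated and control tumors to reach 750 mg.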"}, "[2]": {"target": "T1, Fibroblast growth factor receptor 1 (Homo sapiens, UniProt P11362)", "T1 sequence (P11362 whole entry)": "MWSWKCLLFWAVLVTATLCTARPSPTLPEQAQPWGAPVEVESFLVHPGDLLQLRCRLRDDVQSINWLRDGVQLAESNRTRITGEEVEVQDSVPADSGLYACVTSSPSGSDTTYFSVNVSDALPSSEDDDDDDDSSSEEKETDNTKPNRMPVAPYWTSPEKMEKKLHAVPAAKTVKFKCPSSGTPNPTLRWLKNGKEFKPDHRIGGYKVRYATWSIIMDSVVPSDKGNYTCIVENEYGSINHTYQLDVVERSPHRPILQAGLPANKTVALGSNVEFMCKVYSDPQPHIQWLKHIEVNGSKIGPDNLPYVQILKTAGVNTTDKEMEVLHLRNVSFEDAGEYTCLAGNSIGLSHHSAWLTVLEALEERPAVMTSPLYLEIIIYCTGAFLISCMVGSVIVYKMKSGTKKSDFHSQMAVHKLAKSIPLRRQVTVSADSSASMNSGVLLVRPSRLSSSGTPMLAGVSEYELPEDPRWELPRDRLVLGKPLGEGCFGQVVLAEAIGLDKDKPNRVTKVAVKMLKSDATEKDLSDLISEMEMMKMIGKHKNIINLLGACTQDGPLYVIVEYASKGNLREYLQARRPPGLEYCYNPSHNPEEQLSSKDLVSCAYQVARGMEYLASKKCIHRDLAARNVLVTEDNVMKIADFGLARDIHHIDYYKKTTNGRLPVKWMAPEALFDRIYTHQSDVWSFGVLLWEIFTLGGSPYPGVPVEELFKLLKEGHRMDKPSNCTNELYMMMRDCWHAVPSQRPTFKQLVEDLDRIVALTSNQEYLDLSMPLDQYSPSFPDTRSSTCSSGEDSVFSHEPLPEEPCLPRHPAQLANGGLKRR", "assay": "Inhibitory concentration evaluated against fibroblast growth factor receptor 1."}, "[3]": {"target": "Platelet-derived growth factor receptor (Mus musculus, UniProt P05622+P26618)", "assay": "Inhibition of PDGF-induced autophosphorylation of PDGF-R in NIH3T3 cells"}, "[4]": {"test_system": "C6", "assay": "Weight change of C6 glioma tumor cells in mice at 50 mg/kg peroral dose, days 1-15 administration", "format": "functional, organism-based", "set-up": "dose 50 mg/kg", "procedure,_shortened": "(§2)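 Tumor-bearing nude mice (NCr nu/nu, 18–22 g, 6–8 per group) were implanted in the right axilla with tumor fragments on day 0 and dosed by average cage weight. Vehicle was 50 mM sodium lactate pH 4.0, or 0.5% methyl cellulose suspension; cisplatin was given in saline. Host body weight change is given as the maximum treatment-related weight loss.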"}, "[5]": {"test_system": "NIH3T3", "assay": "Growth of NIH3T3 cells in soft agar with continuous treatment", "format": "functional, cell-based", "conditions": "Mus musculus", "procedure,_shortened": "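NIH3T3 cells transfected with PDGF-B exposed to a range of concentrations for 3 days, then cloned in soft agar with the same concentration kept present. Colonies stained and counted after two weeks. IC50; mean of two experiments, each in duplicate.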"}, "[6]": {"test_system": "NIH3T3", "assay": "Inhibition of NIH3T3 proliferation by sulforhodamine B assay", "format": "functional, cell-based, Mus musculus", "conditions": "nih3t3"}, "[7]": {"test_system": "SK-OV-3", "assay": "Weight change of SK-OV-3 cell tumors in mice at 40 mg/kg peroral dose, days 15-29 administration", "format": "functional", "conditions": "route oral", "procedure,_shortened": "(§3)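 Nude mice (NCr nu/nu, 18–22 g, 6–8 per group) were randomized and implanted with serially passaged tumor fragments in the right axilla on day 0. Oral dosing was based on average cage weight, on the days stated, over a dose range from toxic to ineffective. Vehicle was 50 mM sodium lactate buffer, pH 4.0, or 0.5% methyl cellulose suspension. Host weight change is reported as maximum treatment-related loss.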"}, "[8]": {"test_system": "Mus musculus", "assay": "Weight change of PDGF-transfected fibroblast cells in mice at 50 mg/kg peroral dose, days 1-15 administration", "format": "functional", "conditions": "route oral", "procedure,_shortened": "as §3"}, "[9]": {"test_system": "Mus musculus", "assay": "Difference in days for treated (T) and control (C) PDGF-transfected fibroblast tumors to reach 750 mg in mice at 50 mg/kg peroral dose, days 1-15 administration", "format": "functional", "conditions": "route oral", "procedure,_shortened": "as §1"}, "[10]": {"test_system": "COLO 205", "assay": "Weight change of COLO 205 tumor cells in mice at 40 mg/kg peroral dose, days 9-23 administration", "format": "functional, organism-based", "set-up": "dose 40 mg/kg", "procedure,_shortened": "as §2"}, "[11]": {"test_system": "MCF7", "assay": "Net reduction in tumor burden between first and last treatments of MCF-7 cell tumors in mice at 50 mg/kg peroral dose, days 1-15 administration", "format": "functional", "conditions": "route oral", "procedure,_shortened": "(§4)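 NCr nu/nu nude mice (18–22 g, 6–8 per group, randomized) had tumor fragments, kept by serial passage in nude mice, implanted in the right axilla on day 0. Mice were dosed by average cage weight on the listed days, over a range from toxic to ineffective doses. Vehicle was 50 mM sodium lactate pH 4.0 or 0.5% methyl cellulose suspension. Net log cell kill was taken between first and last treatments.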"}, "[12]": {"target": "T1, Fibroblast growth factor receptor 1", "assay": "Inhibition of fibroblast growth factor receptor (FGFr) tyrosine kinase", "procedure,_shortened": "(§5)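 Recombinant kinases (PDGFr-β, FGFr-1, c-Src), enzyme inhibition IC50. Mean of at least two separate determinations, each done in triplicate; replicate values typically varied under 30%.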"}, "[13]": {"test_system": "HT-29", "assay": "Difference in days for treated (T) and control (C) HT-29 cell tumors to reach 750 mg in mice at 44 mg/kg peroral dose, days 15-29 administration", "format": "functional", "conditions": "route oral", "procedure,_shortened": "as §1"}, "[14]": {"test_system": "MCF7", "assay": "Weight change of MCF-7 tumor cells in mice at 50 mg/kg peroral dose, days 1-15 administration", "format": "functional, organism-based", "set-up": "dose 50 mg/kg", "procedure,_shortened": "as §2"}, "[15]": {"test_system": "SK-OV-3", "assay": "Difference in days for treated (T) and control (C) SKOV-3 cell tumors to reach 750 mg in mice at 40 mg/kg peroral dose, days 15-29 administration", "format": "functional", "conditions": "route oral", "procedure,_shortened": "as §1"}, "[16]": {"test_system": "NIH3T3", "assay": "Growth of NIH3T3 cell colonies in soft agar with continuous treatment", "format": "functional, cell-based", "conditions": "Mus musculus", "procedure,_shortened": "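Soft agar cloning used PDGF-B-transfected NIH3T3 (NIH3T3/PDGF) cells. Cells were exposed 3 days to a concentration series, then plated in soft agar with the matching compound concentration kept present. Colonies were stained and counted after two weeks. IC50; mean of two experiments, each in duplicate.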"}, "[17]": {"test_system": "COLO 205", "assay": "Net reduction in tumor burden between first and last treatments of COLO 205 cell tumors in mice at 40 mg/kg peroral dose, days 9-23 administration", "format": "functional", "conditions": "route oral", "procedure,_shortened": "as §4"}, "[18]": {"test_system": "HT-29", "assay": "Weight change of HT-29 tumor cells in mice at 44 mg/kg peroral dose, days 15-29 administration", "format": "functional", "conditions": "route oral", "procedure,_shortened": "as §2"}, "[19]": {"test_system": "C6", "assay": "Difference in days for treated (T) and control (C) C6 glioma cell tumors to reach 750 mg in mice at 50 mg/kg peroral dose, days 1-15 administration", "format": "functional", "conditions": "route oral", "procedure,_shortened": "as §1"}, "[20]": {"test_system": "C6", "assay": "C6 cell growth in soft agar with continuous treatment", "format": "functional, cell-based, Rattus norvegicus", "conditions": "c6", "procedure,_shortened": "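C6 rat glioma cells (F10 Ham's with 15% horse serum, 2.5% fetal calf serum) exposed 3 days to a concentration series, then plated in soft agar with compound still present at the same concentration; colonies stained and counted after two weeks. IC50; mean of two experiments, each in duplicate.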"}, "[21]": {"test_system": "C6", "assay": "Inhibition of C6 cell proliferation in sulforhodamine B assay", "format": "functional, cell-based, Rattus norvegicus", "conditions": "c6", "procedure,_shortened": "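C6 rat glioma cells (F10 Ham's, 15% horse serum, 2.5% fetal calf serum) seeded and allowed 24 h to attach, then given serial 2-fold compound dilutions; 4 d at 37 °C, 5% CO2; growth read by sulforhodamine B staining. IC50; mean of two experiments, each in triplicate.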"}, "[22]": {"target": "Proto-oncogene tyrosine-protein kinase Src (Homo sapiens, UniProt P12931)", "sequence (P12931 2-536 limits assumed)": "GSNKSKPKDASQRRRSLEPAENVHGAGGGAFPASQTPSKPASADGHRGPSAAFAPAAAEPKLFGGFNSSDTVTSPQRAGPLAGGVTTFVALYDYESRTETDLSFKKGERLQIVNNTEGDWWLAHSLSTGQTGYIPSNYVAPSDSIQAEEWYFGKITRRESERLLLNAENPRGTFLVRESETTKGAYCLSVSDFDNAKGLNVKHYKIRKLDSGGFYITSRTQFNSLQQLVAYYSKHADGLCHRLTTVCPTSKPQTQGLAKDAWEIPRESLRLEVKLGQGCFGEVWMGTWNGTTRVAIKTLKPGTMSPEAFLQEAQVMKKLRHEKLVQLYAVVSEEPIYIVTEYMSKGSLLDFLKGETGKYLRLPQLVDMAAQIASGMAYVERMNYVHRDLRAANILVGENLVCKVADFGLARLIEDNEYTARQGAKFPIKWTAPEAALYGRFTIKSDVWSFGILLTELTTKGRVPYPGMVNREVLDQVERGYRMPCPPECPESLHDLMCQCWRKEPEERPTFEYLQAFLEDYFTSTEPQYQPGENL", "assay": "Inhibition of c-Src tyrosine kinase", "format": "functional", "procedure,_shortened": "as §5"}, "[23]": {"test_system": "COLO 205", "assay": "Difference in days for treated (T) and control (C) COLO 205 cell tumors to reach 750 mg in mice at 40 mg/kg peroral dose, days 9-23 administration", "format": "functional", "conditions": "route oral", "procedure,_shortened": "as §1"}, "[24]": {"test_system": "C6", "assay": "C6 cell growth in soft agar with discontinued treatment", "format": "functional, cell-based, Rattus norvegicus", "conditions": "c6", "procedure,_shortened": "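C6 rat glioma cells given 3-day exposure to a concentration series, then washed free of inhibitor and plated in drug-free soft agar; colonies stained and counted after two weeks. IC50; mean of two experiments, each in duplicate.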"}}, "note": "“And” between values parts separate entries of the source, which are not always exact repeats. Equal values may be shown once.", "data": [{"smiles": "CCN(CC)CCOc1cccc(Nc2ncc3cc(-c4c(Cl)cccc4Cl)c(=O)n(C)c3n2)c1", "values": [{"measurement": "T-C", "setting": "[1]", "value": 0.8, "unit": "days"}, {"measurement": "IC50", "setting": "[2]", "value": 32, "unit": "nM"}, {"measurement": "IC50", "setting": "[3]", "value": 1.7, "unit": "nM"}, {"measurement": "Weight change", "setting": "[4]", "value": "Weight gain"}, {"measurement": "IC50", "setting": "[5]", "value": 17, "unit": "nM"}, {"measurement": "IC50", "setting": "[6]", "value": "147 nM and 410 nM"}, {"measurement": "Weight change", "setting": "[7]", "value": -2, "unit": "g"}, {"measurement": "Weight change", "setting": "[8]", "value": -1.6, "unit": "g"}, {"measurement": "T-C", "setting": "[9]", "value": -0.4, "unit": "days"}, {"measurement": "Weight change", "setting": "[10]", "value": "Weight gain"}, {"measurement": "Net cell kill", "setting": "[11]", "value": -0.6, "unit": "log10"}, {"measurement": "IC50", "setting": "[12]", "value": 30, "unit": "nM"}, {"measurement": "T-C", "setting": "[13]", "value": -2.5, "unit": "days"}, {"measurement": "Weight change", "setting": "[14]", "value": "Weight gain"}, {"measurement": "T-C", "setting": "[15]", "value": -0.4, "unit": "days"}, {"measurement": "IC50", "setting": "[16]", "value": 17, "unit": "nM"}, {"measurement": "Net cell kill", "setting": "[17]", "value": -0.4, "unit": "log10"}, {"measurement": "Weight change", "setting": "[18]", "value": -2, "unit": "g"}, {"measurement": "T-C", "setting": "[19]", "value": -2, "unit": "days"}, {"measurement": "IC50", "setting": "[20]", "value": "440 nM and 120 nM"}, {"measurement": "IC50", "setting": "[21]", "value": "840 nM and 350 nM"}, {"measurement": "IC50", "setting": "[22]", "value": 9, "unit": "nM"}, {"measurement": "T-C", "setting": "[23]", "value": 6.8, "unit": "days"}, {"measurement": "IC50", "setting": "[24]", "value": "2790 nM and 400 nM"}]}]}
